{"source": "ChEMBL document CHEMBL4627284", "about": "“Pyrimethamine conjugated histone deacetylase inhibitors: Design, synthesis and evidence for triple negative breast cancer selective cytotoxicity” (Bioorg Med Chem, 2020)", "key": {"[1]": {"target": "Signal transducer and activator of transcription 3 (Homo sapiens) (UniProt P40763)", "sequence (P40763 whole entry)": "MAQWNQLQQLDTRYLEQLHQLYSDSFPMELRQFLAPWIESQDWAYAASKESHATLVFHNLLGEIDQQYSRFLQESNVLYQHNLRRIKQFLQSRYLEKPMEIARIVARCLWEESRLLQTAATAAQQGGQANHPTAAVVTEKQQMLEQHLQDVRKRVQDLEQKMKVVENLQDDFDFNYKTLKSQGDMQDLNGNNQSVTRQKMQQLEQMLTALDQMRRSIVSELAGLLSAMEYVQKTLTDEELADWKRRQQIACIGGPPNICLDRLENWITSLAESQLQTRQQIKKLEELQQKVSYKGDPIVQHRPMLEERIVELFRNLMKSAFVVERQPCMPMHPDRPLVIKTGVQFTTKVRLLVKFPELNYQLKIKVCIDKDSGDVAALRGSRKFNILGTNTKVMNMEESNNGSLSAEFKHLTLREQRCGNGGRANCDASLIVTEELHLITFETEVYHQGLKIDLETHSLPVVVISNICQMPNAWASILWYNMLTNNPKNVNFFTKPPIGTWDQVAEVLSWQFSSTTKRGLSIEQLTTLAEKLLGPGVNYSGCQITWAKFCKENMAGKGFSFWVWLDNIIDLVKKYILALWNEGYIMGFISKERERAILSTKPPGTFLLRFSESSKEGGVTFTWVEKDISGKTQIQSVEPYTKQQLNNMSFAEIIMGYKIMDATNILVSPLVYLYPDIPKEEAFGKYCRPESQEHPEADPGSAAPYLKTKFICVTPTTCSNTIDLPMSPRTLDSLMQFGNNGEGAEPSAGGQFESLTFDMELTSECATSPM", "experiment": "Inhibition of STAT3 in human MDA-MB-231 cells assessed as upregulation of Bcl-xLexpression after 24 hrs by western blot analysis", "type": "cell-based", "method_in_brief": "(§1)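 MDA-MB-231 cells, 1*10⁶ per well, were grown in DMEM for 24 h, serum-starved for 24 h, then treated for 24 h from DMSO solutions (final DMSO 0.1%; DMSO control). Cells were lysed in RIPA with protease and phosphatase inhibitors and protein equalized by BCA. 20-40 µg was run on 4-20% gels and transferred to PVDF, which was blocked in 5% BSA. Primary antibodies were applied overnight and secondary for 1 h, and band intensities were quantified by infrared imaging.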"}, "[2]": {"target": "Signal transducer and activator of transcription 3 (Homo sapiens) (UniProt P40763)", "experiment": "Inhibition of STAT3 in human MDA-MB-231 cells assessed as effect on pSTAT3 expression at 50 to 100 uM after 24 hrs by western blot analysis", "type": "cell-based", "method_in_brief": "as §1"}, "[3]": {"target": "T1, Protein deacetylase HDAC6 (Homo sapiens) (UniProt Q9UBN7)", "T1 sequence (whole entry)": "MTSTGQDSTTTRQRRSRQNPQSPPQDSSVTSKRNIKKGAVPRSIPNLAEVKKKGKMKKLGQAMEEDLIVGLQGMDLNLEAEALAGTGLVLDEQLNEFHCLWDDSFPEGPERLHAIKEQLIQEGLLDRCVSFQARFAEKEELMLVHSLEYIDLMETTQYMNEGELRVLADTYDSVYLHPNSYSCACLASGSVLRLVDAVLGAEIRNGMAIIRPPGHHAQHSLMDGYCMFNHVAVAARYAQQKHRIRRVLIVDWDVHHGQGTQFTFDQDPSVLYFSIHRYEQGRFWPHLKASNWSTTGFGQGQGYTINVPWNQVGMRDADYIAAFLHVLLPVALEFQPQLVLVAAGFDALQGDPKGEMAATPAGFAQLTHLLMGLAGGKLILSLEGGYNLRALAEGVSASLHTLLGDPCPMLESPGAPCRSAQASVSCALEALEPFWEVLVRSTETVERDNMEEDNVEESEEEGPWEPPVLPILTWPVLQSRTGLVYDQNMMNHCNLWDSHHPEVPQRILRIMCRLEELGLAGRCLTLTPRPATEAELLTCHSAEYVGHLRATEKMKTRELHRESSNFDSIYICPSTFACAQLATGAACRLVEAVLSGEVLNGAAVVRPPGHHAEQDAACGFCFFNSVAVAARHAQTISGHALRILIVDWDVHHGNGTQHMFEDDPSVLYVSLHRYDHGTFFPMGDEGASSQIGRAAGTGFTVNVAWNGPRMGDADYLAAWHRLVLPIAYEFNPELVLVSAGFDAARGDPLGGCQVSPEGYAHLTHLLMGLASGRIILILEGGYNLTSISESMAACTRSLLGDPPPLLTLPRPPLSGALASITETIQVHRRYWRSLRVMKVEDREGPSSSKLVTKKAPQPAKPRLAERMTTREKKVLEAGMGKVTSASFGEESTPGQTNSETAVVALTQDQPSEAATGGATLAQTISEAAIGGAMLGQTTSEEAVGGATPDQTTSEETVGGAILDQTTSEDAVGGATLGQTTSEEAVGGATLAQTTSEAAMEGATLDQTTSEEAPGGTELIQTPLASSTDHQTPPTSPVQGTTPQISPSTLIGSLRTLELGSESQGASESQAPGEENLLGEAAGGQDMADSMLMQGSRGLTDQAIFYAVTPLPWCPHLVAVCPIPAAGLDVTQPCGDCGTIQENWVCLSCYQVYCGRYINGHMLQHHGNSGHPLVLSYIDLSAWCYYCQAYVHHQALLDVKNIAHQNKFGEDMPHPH", "experiment": "Inhibition of HDAC6 in human MDA-MB-231 cells assessed as accumulation of acetylated tubulin at 50 to 100 uM by western blot analysis", "type": "cell-based", "method_in_brief": "(§2)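 MDA-MB-231 cells were grown in DMEM for 24 h, serum-starved for 24 h, then treated for 4 h (DMSO control). Lysates were made in RIPA with protease and phosphatase inhibitors and normalized by BCA. 20-40 µg was run on 4-20% gels and transferred to PVDF, which was blocked in 5% BSA. Membranes were probed overnight for acetyl-α-tubulin or acetyl-H4, then with secondary for 1 h, and bands were quantified by infrared imaging.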"}, "[4]": {"target": "Signal transducer and activator of transcription 3 (Homo sapiens) (UniProt P40763)", "experiment": "Inhibition of STAT3 in human MDA-MB-231 cells assessed as downregulation of cyclinD1 expression at 100 to 200 uM after 24 hrs by western blot analysis", "type": "cell-based", "method_in_brief": "as §1"}, "MCF7": {"tested_on": "MCF7", "experiment": "cells", "type": "functional, cell-based", "conditions": "Homo sapiens, MCF7, 72 h"}, "Histone deacetylase 1 [5]": {"target": "T2, Histone deacetylase 1 (Homo sapiens, UniProt Q13547)", "T2 sequence (Q13547 whole entry)": "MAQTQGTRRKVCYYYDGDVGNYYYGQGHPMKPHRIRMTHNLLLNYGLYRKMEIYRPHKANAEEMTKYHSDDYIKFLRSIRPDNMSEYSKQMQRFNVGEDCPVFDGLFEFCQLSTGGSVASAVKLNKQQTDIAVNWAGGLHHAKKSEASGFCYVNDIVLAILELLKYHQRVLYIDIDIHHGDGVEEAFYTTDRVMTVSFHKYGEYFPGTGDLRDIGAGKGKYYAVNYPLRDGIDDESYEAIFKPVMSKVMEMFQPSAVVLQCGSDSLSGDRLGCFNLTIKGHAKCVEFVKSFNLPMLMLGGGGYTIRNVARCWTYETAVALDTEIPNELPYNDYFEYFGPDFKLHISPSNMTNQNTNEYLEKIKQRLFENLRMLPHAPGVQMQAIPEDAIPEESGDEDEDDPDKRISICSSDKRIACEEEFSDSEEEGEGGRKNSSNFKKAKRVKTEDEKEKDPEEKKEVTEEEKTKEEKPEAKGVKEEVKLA", "experiment": "Inhibition of HDAC1 in human MDA-MB-231 cells assessed as accumulation of acetylated H4 at 50 to 100 uM by western blot analysis", "type": "cell-based", "method_in_brief": "as §2"}, "MDA-MB-231 [6]": {"tested_on": "MDA-MB-231", "experiment": "cells", "type": "functional, cell-based", "conditions": "Homo sapiens, MDA-MB-231, 72 h"}, "[7]": {"target": "Signal transducer and activator of transcription 3 (Homo sapiens) (UniProt P40763)", "experiment": "Inhibition of STAT3 in human MDA-MB-231 cells assessed as upregulation of p-p38 expression after 24 hrs by western blot analysis", "type": "cell-based", "method_in_brief": "as §1"}, "Histone deacetylase 1 [8]": {"target": "T2, Histone deacetylase 1", "experiment": "Inhibition of human recombinant HDAC1 using fluorogenic HDAC substrate preincubated for 30 mins followed by substrate addition and measured after 15 mins by fluorogenic assay"}, "A549": {"tested_on": "A549", "experiment": "cells", "type": "functional, cell-based", "conditions": "Homo sapiens, A549, 72 h"}, "Vero": {"tested_on": "Vero", "experiment": "cells", "conditions": "Chlorocebus sabaeus, 72 h"}, "[9]": {"target": "T3, Protein deacetylase HDAC6 (Homo sapiens, UniProt Q9UBN7)", "T3 sequence (Q9UBN7 whole entry)": "T1 sequence (whole entry)", "experiment": "Inhibition of human recombinant HDAC6 using fluorogenic HDAC substrate 3 preincubated for 30 mins followed by substrate addition and measured after 15 mins by fluorogenic assay"}, "Histone deacetylase 8": {"target": "T4, Histone deacetylase 8 (Homo sapiens, UniProt Q9BY41)", "T4 sequence (Q9BY41 whole entry)": "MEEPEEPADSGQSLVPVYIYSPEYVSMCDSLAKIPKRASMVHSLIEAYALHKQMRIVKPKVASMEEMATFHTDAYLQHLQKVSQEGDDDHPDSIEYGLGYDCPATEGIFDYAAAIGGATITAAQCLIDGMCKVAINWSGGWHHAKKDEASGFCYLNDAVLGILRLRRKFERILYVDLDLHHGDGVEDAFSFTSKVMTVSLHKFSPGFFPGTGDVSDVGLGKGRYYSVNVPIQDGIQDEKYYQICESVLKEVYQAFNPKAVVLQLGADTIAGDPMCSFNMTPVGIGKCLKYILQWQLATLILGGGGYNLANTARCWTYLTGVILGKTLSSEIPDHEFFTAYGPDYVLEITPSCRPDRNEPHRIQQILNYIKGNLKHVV", "experiment": "Inhibition of human recombinant HDAC8 using fluorogenic HDAC substrate class 2A preincubated for 30 mins followed by substrate addition and measured after 15 mins by fluorogenic assay"}, "MDA-MB-231 [10]": {"tested_on": "MDA-MB-231", "experiment": "Cell cycle arrest in human MDA-MB-231 cells assessed as accumulation of cells at G1 phase at 5 uM incubated for 48 hrs RNase/PI staining based flow cytometry assay (reference value: 64.3 %)", "type": "functional", "method_in_brief": "(§3)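 MDA-MB-231 cells, 5*10⁶ per 10 cm plate, were grown in DMEM for 24 h and then dosed for 48 h from DMSO stocks (final DMSO 0.1%; DMSO as control). Cells were trypsinized, washed twice in cold PBS and fixed in 70% ethanol overnight at -20°C. They were treated with 200 ug/mL RNase for 30 min, stained with 50 ug/mL PI at RT for 30 min, and DNA content was read by flow cytometry.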"}, "[11]": {"target": "Signal transducer and activator of transcription 3 (Homo sapiens) (UniProt P40763)", "experiment": "Inhibition of STAT3 in human MDA-MB-231 cells assessed as downregulation of cyclinD1 expression at 5 to 25 uM after 24 hrs by western blot analysis", "type": "cell-based", "method_in_brief": "as §1"}, "[12]": {"target": "Signal transducer and activator of transcription 3 (Homo sapiens) (UniProt P40763)", "experiment": "Inhibition of STAT3 in human MDA-MB-231 cells assessed as downregulation of Bcl-xL expression after 24 hrs by western blot analysis", "type": "cell-based", "method_in_brief": "as §1"}, "[13]": {"target": "Signal transducer and activator of transcription 3 (Homo sapiens) (UniProt P40763)", "experiment": "Inhibition of STAT3 in human MDA-MB-231 cells assessed as change in Bcl-2 expression at 0.8 to 1.6 uM after 24 hrs by western blot analysis", "type": "cell-based", "method_in_brief": "as §1"}, "[14]": {"target": "Signal transducer and activator of transcription 3 (Homo sapiens) (UniProt P40763)", "experiment": "Inhibition of STAT3 in human MDA-MB-231 cells assessed as slight down regulation of pSTAT3 expression at 50 to 100 uM after 24 hrs by western blot analysis", "type": "cell-based", "method_in_brief": "as §1"}, "MDA-MB-231 [15]": {"tested_on": "MDA-MB-231", "experiment": "Cell cycle arrest in human MDA-MB-231 cells assessed as accumulation of cells at G2 phase at 5 uM incubated for 48 hrs RNase/PI staining based flow cytometry assay (reference value: 17.4 %)", "type": "functional", "method_in_brief": "as §3"}}, "note": "Calls of active or inactive are those of the source. No cut-off for these calls is given here."}
{"molecule": "CCc1nc(N)nc(N)c1-c1ccc(Cl)cc1", "note": "[PYRIMETHAMINE]", "values": [{"measurement": "inhibition", "setting": "[1]", "result": "Active"}, {"measurement": "inhibition", "setting": "[2]", "result": "inactive"}, {"measurement": "inhibition", "setting": "[3]", "result": "inactive"}, {"measurement": "inhibition", "setting": "[4]", "result": "Active"}, {"measurement": "IC50", "setting": "MCF7", "result": 453, "unit": "µM"}, {"measurement": "inhibition", "setting": "Histone deacetylase 1 [5]", "result": "inactive"}, {"measurement": "IC50", "setting": "MDA-MB-231 [6]", "result": 238, "unit": "µM"}, {"measurement": "inhibition", "setting": "[7]", "result": "Dose-dependent effect"}]}
{"molecule": "CCc1nc(N)nc(N)c1-c1ccc(-c2ccc(/C=C/C(=O)NO)cc2)cc1", "values": [{"measurement": "IC50", "setting": "Histone deacetylase 1 [8]", "result": 3.7, "unit": "µM"}, {"measurement": "IC50", "setting": "MCF7", "result": 9.3, "unit": "µM"}, {"measurement": "IC50", "setting": "A549", "result": 10, "unit": "µM"}, {"measurement": "IC50", "setting": "Vero", "result": 6.9, "unit": "µM"}, {"measurement": "IC50", "setting": "[9]", "result": 0.073, "unit": "µM"}, {"measurement": "IC50", "setting": "MDA-MB-231 [6]", "result": 5.43, "unit": "µM"}]}
{"molecule": "CCc1nc(N)nc(N)c1-c1ccc(/C=C/C(=O)NO)cc1", "values": [{"measurement": "IC50", "setting": "Histone deacetylase 1 [8]", "result": 2.2, "unit": "µM"}, {"measurement": "IC50", "setting": "Histone deacetylase 8", "result": 1.8, "unit": "µM"}, {"measurement": "IC50", "setting": "[9]", "result": 0.4, "unit": "µM"}]}
{"molecule": "O=C(CCCCCCC(=O)Nc1ccccc1)NO", "note": "[VORINOSTAT]", "values": [{"measurement": "Activity", "setting": "MDA-MB-231 [10]", "result": 18.2, "unit": "%"}, {"measurement": "inhibition", "setting": "[11]", "result": "Active"}, {"measurement": "inhibition", "setting": "[12]", "result": "Dose-dependent effect"}, {"measurement": "inhibition", "setting": "[13]", "result": "inactive"}, {"measurement": "inhibition", "setting": "[14]", "result": "Active"}, {"measurement": "Activity", "setting": "MDA-MB-231 [15]", "result": 65.1, "unit": "%"}, {"measurement": "inhibition", "setting": "[7]", "result": "Dose-dependent effect"}]}
